Data: ChEMBL document CHEMBL5661984, “Allosteric ligands for the pharmacologically dark receptors GPR68 and GPR65” (Nature, 2015)
The source made the active and inactive calls.

What was measured:
[1] = Binding affinity to GPR68 E160A mutant expressed in human HEK293T cells assessed as cAMP production in presence of H+ proton by Split-luciferase based luminescence counter analysis; conditions: condition central nervous system disease
Procedure, shortened: (§1)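 Proton concentration-response of GPR68 (wild type or E160A/K/Q, R189L/M, H269F mutants) in transiently transfected HEK293-T cells. Read-out: GloSensor cAMP, with luciferin loading 90 min at 37°C at pH 8.4. Run with and without increasing modulator concentrations; 20 min at room temperature before luminescence. Proton KA fixed to the proton EC50 without modulator. KB, τA, α, β fitted globally with an operational allosteric model. n=4.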

[2] = Positive allosteric modulator activity at GPR68 R189M mutant transfected in human HEK293T cells assessed as proton-mediated calcium release at 10 uM incubated for 10 mins by Fluo-4 Direct calcium dye based FLIPR assay (reference value: 6.77 +/- 0.01); type: cell-based; conditions: HEK-293T
[3] = Binding affinity to GPR68 E160K mutant expressed in human HEK293T cells assessed as cAMP production in presence of H+ proton by Split-luciferase based luminescence counter analysis; conditions: condition central nervous system disease; procedure, shortened: as §1
[4] = Positive allosteric modulator activity at GPR68 E160K mutant expressed in human HEK293T cells assessed as cAMP production in presence of H+ proton by Split-luciferase based luminescence counter analysis (reference value: 6.70+/-0.08); type: cell-based; conditions: HEK-293T; procedure, shortened: as §1
[5] = Positive allosteric modulator activity at GPR68 R189L mutant transfected in human HEK293T cells assessed as proton-mediated calcium release at 10 uM incubated for 10 mins by Fluo-4 Direct calcium dye based FLIPR assay (reference value: 6.85 +/- 0.02); type: cell-based; conditions: HEK-293T
[6] = Positive allosteric modulator activity at GPR68 R189M mutant transfected in human HEK293T cells assessed as proton-mediated calcium release at 10 uM incubated for 10 mins by Fluo-4 Direct calcium dye based FLIPR assay (reference value: 1.43 +/- 0.01 %); conditions: HEK-293T, condition central nervous system disease
[7] = Positive allosteric modulator activity at GPR68 H269F mutant expressed in human HEK293T cells assessed as cAMP production in presence of H+ proton by Split-luciferase based luminescence counter analysis (reference value: 5.75+/-0.03); type: cell-based; conditions: HEK-293T; procedure, shortened: as §1
[8] = Positive allosteric modulator activity at GPR68 R189L mutant transfected in human HEK293T cells assessed as proton-mediated calcium release at 10 uM incubated for 10 mins by Fluo-4 Direct calcium dye based FLIPR assay (reference value: 1.42 +/- 0.01 %); conditions: HEK-293T, condition central nervous system disease
[9] = biological target: C-X-C chemokine receptor type 4 (Homo sapiens) (UniProt P61073); assay: Antagonist activity against CXCR4 receptor (unknown origin) transfected in human HEK293T cells at 10 uM incubated for 15 mins in presence of AMD3100 by luminescence counter analysis; type: functional, cell-based
Chain of C-X-C chemokine receptor type 4 (Homo sapiens) (P61073 whole entry): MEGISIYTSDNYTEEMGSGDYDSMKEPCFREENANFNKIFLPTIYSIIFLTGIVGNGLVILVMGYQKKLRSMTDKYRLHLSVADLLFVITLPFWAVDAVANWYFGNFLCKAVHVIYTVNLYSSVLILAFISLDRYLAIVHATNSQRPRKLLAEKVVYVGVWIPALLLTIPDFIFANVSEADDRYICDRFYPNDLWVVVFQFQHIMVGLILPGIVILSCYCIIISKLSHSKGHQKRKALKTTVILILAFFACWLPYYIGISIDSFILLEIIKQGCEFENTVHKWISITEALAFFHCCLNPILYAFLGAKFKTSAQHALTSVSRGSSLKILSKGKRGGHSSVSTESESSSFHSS
Procedure, shortened: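 HEK293-T cells transiently transfected with CXCR4 and the GloSensor cAMP reporter, plated in DMEM with 1% dialyzed FBS. Test compound at 10 μM in 20 mM HEPES/HBSS, pH 7.4, 15 min at room temperature. Agonist mode: luciferin (4 mM final) plus 200 nM isoproterenol added, 20 min. Antagonist mode: compound 10 min, then reference agonist at EC80 for 10 min, then luciferin/isoproterenol. Luminescence read. CXCL12 (1 or 3 μM) is the agonist control and AMD3100 (10 μM) the antagonist control. n=2.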

[10] = Binding affinity to GPR68 E160Q mutant expressed in human HEK293T cells assessed as cAMP production in presence of H+ proton by Split-luciferase based luminescence counter analysis; conditions: condition central nervous system disease; procedure, shortened: as §1
[11] = Toxicity in C57BL/6 mouse assessed as cued memory retrieval by Morris water maze test; conditions: in vivo
[12] = Positive allosteric modulator activity at GPR68 E160Q mutant expressed in human HEK293T cells assessed as cAMP production in presence of H+ proton by Split-luciferase based luminescence counter analysis (reference value: 17.0+/-1.5 %); conditions: HEK-293T, condition central nervous system disease; procedure, shortened: as §1
[13] = Positive allosteric modulator activity at GPR68 H269F mutant expressed in human HEK293T cells assessed as cAMP production in presence of H+ proton by Split-luciferase based luminescence counter analysis (reference value: 17.7+/-0.8 %); conditions: HEK-293T, condition central nervous system disease; procedure, shortened: as §1
[14] = Positive allosteric modulator activity at GPR68 H269F mutant transfected in human HEK293T cells assessed as proton-mediated calcium release at 10 uM incubated for 10 mins by Fluo-4 Direct calcium dye based FLIPR assay (reference value: 1.57 +/- 0.01 %); conditions: HEK-293T, condition central nervous system disease
[15] = biological target: T1, G-protein coupled receptor 68 (Homo sapiens, UniProt Q15743); assay: Positive allosteric modulator activity at HA-tagged GPR68 expressed in human HEK293T cells assessed as activation of PKA at pH 7.4 by immunoblotting analysis; type: cell-based; conditions: filed as positive allosteric modulator
T1 sequence (Q15743 whole entry): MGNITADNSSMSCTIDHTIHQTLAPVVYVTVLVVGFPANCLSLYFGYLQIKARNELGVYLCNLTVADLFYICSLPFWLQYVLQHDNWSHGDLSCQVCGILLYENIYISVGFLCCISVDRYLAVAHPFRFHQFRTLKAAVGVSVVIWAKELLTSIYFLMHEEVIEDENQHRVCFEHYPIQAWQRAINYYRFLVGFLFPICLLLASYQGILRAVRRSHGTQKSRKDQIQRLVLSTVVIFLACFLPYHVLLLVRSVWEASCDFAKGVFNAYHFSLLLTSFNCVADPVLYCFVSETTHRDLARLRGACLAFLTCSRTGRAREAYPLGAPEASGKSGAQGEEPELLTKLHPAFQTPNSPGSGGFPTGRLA
Procedure, shortened: (§2)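 HEK293 cells stably expressing N-terminal HA-tagged human GPR68 (vector-only line as control), selected with 250 μg/ml G418. Confluent cells were switched to Hams-F12 at pH 8.0 or 7.4 for 1 h, then given vehicle or 50 μM compound for 10 min. Lysate immunoblots were probed for HA, total VASP, p-p42/p44 and β-actin, read with infrared-fluorophore secondaries.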

[16] = Positive allosteric modulator activity at GPR68 R189L mutant expressed in human HEK293T cells assessed as cAMP production in presence of H+ proton by Split-luciferase based luminescence counter analysis (reference value: 7.20+/-0.03); type: cell-based; conditions: HEK-293T; procedure, shortened: as §1
Adenosine receptor A2a = Adenosine receptor A2a (Homo sapiens, UniProt P29274); assay: Antagonist activity against A2A adenosine receptor (unknown origin) transfected in human HEK293T cells assessed as inhibition constant […] by luminescence counter analysis; type: functional, cell-based
Chain of Adenosine receptor A2a (P29274 whole entry): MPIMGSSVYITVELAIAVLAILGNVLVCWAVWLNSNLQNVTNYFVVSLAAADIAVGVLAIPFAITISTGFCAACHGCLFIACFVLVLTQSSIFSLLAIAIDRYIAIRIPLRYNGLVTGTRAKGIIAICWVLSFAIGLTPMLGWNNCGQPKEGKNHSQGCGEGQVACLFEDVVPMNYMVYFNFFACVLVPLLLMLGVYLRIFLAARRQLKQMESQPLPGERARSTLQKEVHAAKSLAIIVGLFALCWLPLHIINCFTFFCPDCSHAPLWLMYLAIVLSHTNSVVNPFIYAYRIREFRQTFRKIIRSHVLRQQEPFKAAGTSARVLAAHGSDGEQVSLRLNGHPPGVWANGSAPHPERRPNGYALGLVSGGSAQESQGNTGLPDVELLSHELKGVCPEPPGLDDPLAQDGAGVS

[17] = Positive allosteric modulator activity at GPR68 H269F mutant transfected in human HEK293T cells assessed as proton-mediated calcium release at 10 uM incubated for 10 mins by Fluo-4 Direct calcium dye based FLIPR assay (reference value: 6.44 +/- 0.02); type: cell-based; conditions: HEK-293T
Mus musculus = species: Mus musculus; assay: […] activity against GPR68 knockout C57BL/6 mouse assessed as contextual memory retrieval; type: functional, organism-based
Procedure, shortened: (§3)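 Fear conditioning in wild-type and GPR68 KO C57BL/6J congenic mice. Training was 8 min: 3 pairings of a 30-s, 90 dB, 5 kHz tone with a 2-s, 0.6 mA foot shock. Context freezing scored at 24 h over 5 min; cue test at 48 h over 6 min. Freezing defined as no movement for 0.5 s. Compound 10 mg/kg in 10% Tween 80 or saline, 30 min before training. n=6–8 per group. Two-way ANOVA with Bonferroni post-hoc test.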

[18] = biological target: T1, G-protein coupled receptor 68; assay: Positive allosteric modulator activity at HA-tagged GPR68 expressed in human HEK293T cells assessed as activation of p42/p44 MAP kinase at pH 7.4 by immunoblotting analysis; type: cell-based; conditions: filed as positive allosteric modulator; procedure, shortened: as §2
[19] = Toxicity in C57BL/6 mouse assessed as decreased contextual memory retrieval; conditions: in vivo; procedure, shortened: as §3
[20] = biological target: 5-hydroxytryptamine receptor 2B (Homo sapiens, UniProt P41595); assay: Antagonist activity against 5-HT2B […] receptor (unknown origin) transfected in human HEK293T cells assessed as inhibition constant incubated for 15 mins by luminescence counter analysis; type: functional, cell-based
Chain of 5-hydroxytryptamine receptor 2B (P41595 whole entry): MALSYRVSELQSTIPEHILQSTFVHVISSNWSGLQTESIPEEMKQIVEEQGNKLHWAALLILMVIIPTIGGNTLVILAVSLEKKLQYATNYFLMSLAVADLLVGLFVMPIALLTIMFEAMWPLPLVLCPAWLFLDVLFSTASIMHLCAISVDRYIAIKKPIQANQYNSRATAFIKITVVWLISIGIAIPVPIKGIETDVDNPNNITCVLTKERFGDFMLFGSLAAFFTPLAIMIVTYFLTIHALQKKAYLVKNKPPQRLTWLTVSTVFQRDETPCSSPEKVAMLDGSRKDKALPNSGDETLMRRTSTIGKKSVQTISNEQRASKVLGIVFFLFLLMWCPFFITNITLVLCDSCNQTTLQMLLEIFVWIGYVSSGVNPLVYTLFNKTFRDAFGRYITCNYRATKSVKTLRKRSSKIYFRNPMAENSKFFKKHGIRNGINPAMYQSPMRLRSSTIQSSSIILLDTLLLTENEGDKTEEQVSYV

- EC50 [2]: 155 nM
- EC50 [5]: 87.1 nM
- Activity [9]: inactive
- Activity [15]: Active
- Ki (Adenosine receptor A2a): 220 nM
- EC50 [17]: 145 nM
- Activity [18]: Active
- Ki [20]: 736 nM
Compound: Nc1nc(NCc2ccccc2)nc(-c2ccccc2CO)n1 [Ogerin]
- pKb [1]: 4.67
- pKb [3]: 4.98
- EC50 [4]: 77.6 nM
- Emax at 10 µM [6]: 1.36%
- EC50 [7]: 398 nM
- Emax at 10 µM [8]: 1.35%
- pKb [10]: 4.9
- Activity [11]: Non-Toxic
- Emax [12]: 27.5%
- Emax [13]: 45.1%
- Emax at 10 µM [14]: 1.56%
- EC50 [16]: 43.7 nM
- Activity (Mus musculus): inactive
- Activity [19]: Toxic
